Assay results: ChEMBL document CHEMBL1155284, “Synthesis and antibacterial activity of some new thiadiaza/triazaphospholes, thiadiaza/triaza/tetrazaphosphinines and thiadiaza/tetrazaphosphepines containing 1,2,4-triazinone moiety” (Eur J Med Chem, 2009)
In brackets after ≈: the same amount, converted by molar mass.

What was measured:
[1] = system: Pseudomonas aeruginosa; assay: Antimicrobial activity against Pseudomonas aeruginosa ATCC 27853 at 100 ug/mL after 16 to 20 hrs by disk diffusion method; assay type: functional; details: read-out: DIZ
Method in brief: (§1)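 Nutrient agar disc diffusion with compounds at 100 µg/mL and DMSO as blank. Plates were incubated 16–20 h at 37 °C, then inhibition zone diameter was measured. Zones of 12 mm or less were scored resistant, 13–17 mm moderate, and 18 mm or more maximum inhibition.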

[2] = system: Staphylococcus aureus; assay: Antimicrobial activity against Staphylococcus aureus MTCCB 737 at 100 ug/mL after 16 to 20 hrs by disk diffusion method; assay type: functional; details: read-out: DIZ; method in brief: as §1
[3] = system: Escherichia coli; assay: Antimicrobial activity against Escherichia coli MTCCB 1652 at 100 ug/mL after 16 to 20 hrs by disk diffusion method; assay type: functional; details: read-out: DIZ; method in brief: as §1
[4] = system: Pseudomonas aeruginosa; assay: Antimicrobial activity against Pseudomonas aeruginosa ATCC 27853 after 24 hrs by tube dilution technique; assay type: functional; details: ATCC 27853, 24 h
Method in brief: (§2)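 Tube dilution in nutrient broth at 3.12, 6.25, 12.5, 25 and 50 µg/mL. Each tube received 100 µL of standardized bacterial suspension (10^7 cell/mL). Tubes were incubated at 37 °C for 24 h. MIC was the lowest concentration that maintained or reduced inoculum viability.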

[5] = system: Staphylococcus epidermidis; assay: Antimicrobial activity against Staphylococcus epidermidis MTCCB 1824 at 100 ug/mL after 16 to 20 hrs by disk diffusion method; assay type: functional; details: read-out: DIZ; method in brief: as §1
[6] = system: Staphylococcus aureus; assay: Antimicrobial activity against Staphylococcus aureus MTCCB 737 after 24 hrs by tube dilution technique; assay type: functional; details: MTCCB 737, 24 h; method in brief: as §2
[7] = system: Staphylococcus epidermidis; assay: Antimicrobial activity against Staphylococcus epidermidis MTCCB 1824 after 24 hrs by tube dilution technique; assay type: functional; details: MTCCB 1824, 24 h; method in brief: as §2
[8] = system: Escherichia coli; assay: Antimicrobial activity against Escherichia coli MTCCB 1652 after 24 hrs by tube dilution technique; assay type: functional; details: MTCCB 1652, 24 h; method in brief: as §2
[9] = (§3) Toxicity against Artemia salina larvae after 24 hrs; assay type: organism-based; details: in vivo
Method in brief: (§4)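 Brine shrimp lethality test. Artemia salina eggs were hatched 48 h at 37 °C in filtered sea salt solution (38 g/L) with constant oxygen to give nauplii. Stock was 10 mg compound in 2 mL DMSO, diluted to 80, 40, 20, 10 and 5 µg/mL in triplicate vials, about 10 nauplii each, with a DMSO control. LC50 is the mean of three values.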

[10] = system: Pseudomonas aeruginosa; assay: Antimicrobial activity against Pseudomonas aeruginosa ATCC 27853
[11] = system: Pseudomonas aeruginosa; assay: Antimicrobial activity against Pseudomonas aeruginosa ATCC 27853 at 30 ug/mL after 16 to 20 hrs by disk diffusion method; assay type: functional; details: read-out: DIZ
Method in brief: (§5)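 Nutrient agar disc diffusion with the reference drug tetracycline at 30 µg/mL and DMSO as blank. Plates were incubated 16–20 h at 37 °C, then inhibition zone diameter was measured. Zones of 12 mm or less were scored resistant, 13–17 mm moderate, and 18 mm or more maximum inhibition.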

[12] = system: Escherichia coli; assay: Antimicrobial activity against Escherichia coli MTCCB 1652 at 30 ug/mL after 16 to 20 hrs by disk diffusion method; assay type: functional; details: read-out: DIZ; method in brief: as §5
[13] = system: Staphylococcus epidermidis; assay: Antimicrobial activity against Staphylococcus epidermidis MTCCB 1824 at 30 ug/mL after 16 to 20 hrs by disk diffusion method; assay type: functional; details: read-out: DIZ; method in brief: as §5
[14] = system: Staphylococcus aureus; assay: Antimicrobial activity against Staphylococcus aureus MTCCB 737 at 30 ug/mL after 16 to 20 hrs by disk diffusion method; assay type: functional; details: read-out: DIZ; method in brief: as §5
[15] = system: Artemia salina; assay: as §3; assay type: organism-based; details: in vivo, 24 h; method in brief: as §4

| Molecule | zone of inhibition at 100 µg/mL [1] [mm] | zone of inhibition at 100 µg/mL [2] [mm] | zone of inhibition at 100 µg/mL [3] [mm] | MIC [4] [µg/mL] | zone of inhibition at 100 µg/mL [5] [mm] | MIC [6] [µg/mL] | MIC [7] [µg/mL] | MIC [8] [µg/mL] | LC50 at 24 h [9] [µg/mL] | diameter of the inhibition zone (DIZ) [10] [mm] | zone of inhibition at 30 µg/mL [11] [mm] | zone of inhibition at 30 µg/mL [12] [mm] | zone of inhibition at 30 µg/mL [13] [mm] | zone of inhibition at 30 µg/mL [14] [mm] | LC50 [15] [µg/mL] |
| --- | --- | --- | --- | --- | --- | --- | --- | --- | --- | --- | --- | --- | --- | --- | --- |
| CC1=Nn2c(nnc(C)c2=O)SP1(c1ccccc1)(c1ccccc1)c1ccccc1 | 22 | 20 | 19 | 12.5 (≈ 28.1 µM) | 19 | 25 (≈ 56.2 µM) | 25 (≈ 56.2 µM) | 12.5 (≈ 28.1 µM) |  |  |  |  |  |  |  |
| Cc1nnc2n(c1=O)NP(=O)(c1ccccc1)S2 (stereo not drawn) | 23 | 20 | 21 | 12.5 (≈ 44.6 µM) | 17 | 25 (≈ 89.2 µM) | 25 (≈ 89.2 µM) | 12.5 (≈ 44.6 µM) | 7.85 (≈ 28 µM) |  |  |  |  |  |  |
| Cc1nnc(S)n(N)c1=O | 15 | 13 | 14 | 25 (≈ 158 µM) | 14 | 50 (≈ 316 µM) | 50 (≈ 316 µM) | 50 (≈ 316 µM) |  |  |  |  |  |  |  |
| Cc1nnc(N)n(N)c1=O | 13 | 16 | 14 | 50 (≈ 354 µM) | 15 | 25 (≈ 177 µM) | 25 (≈ 177 µM) | 50 (≈ 354 µM) |  |  |  |  |  |  |  |
| Cc1nnc(NN)n(N)c1=O | 15 | 17 | 15 | 50 (≈ 320 µM) | 15 | 50 (≈ 320 µM) | 50 (≈ 320 µM) | 25 (≈ 160 µM) |  |  |  |  |  |  |  |
| CCOP1(=O)Sc2nnc(C)c(=O)n2NC1c1ccc(Cl)cc1 (stereo not drawn) | 20 | 27 | 15 | 25 (≈ 67.1 µM) | 23 | 6.25 (≈ 16.8 µM) | 6.25 (≈ 16.8 µM) | 50 (≈ 134 µM) | 13.8 (≈ 37.1 µM) |  |  |  |  |  |  |
| Cc1nnc2n(c1=O)N=C(c1ccccc1)CP(c1ccccc1)(c1ccccc1)(c1ccccc1)S2 | 19 | 21 | 16 | 50 (≈ 96 µM) | 19 | 25 (≈ 48 µM) | 12.5 (≈ 24 µM) | 50 (≈ 96 µM) |  |  |  |  |  |  |  |
| CN(C)[C@@H]1C(O)=C(C(N)=O)C(=O)[C@@]2(O)C(O)=C3C(=O)c4c(O)cccc4[C@@](C)(O)[C@H]3C[C@@H]12 [TETRACYCLINE] |  |  |  | 6.25 (≈ 14.1 µM) |  | 6.25 (≈ 14.1 µM) | 6.25 (≈ 14.1 µM) | 6.25 (≈ 14.1 µM) |  | 29 | 29 | 28 | 25 | 30 |  |
| BLEOMYCIN |  |  |  |  |  |  |  |  |  |  |  |  |  |  | 0.41 |
